From ChEMBL document CHEMBL1123165, “A quantitative structure-activity relationship and molecular graphics analysis of hydrophobic effects in the interactions of inhibitors with alcohol dehydrogenase” (J Med Chem, 1986)

Legend:
[1] = target: Alcohol dehydrogenase (Equus caballus, UniProt P00327+P00328); experiment: Inhibitory activity against horse liver alcohol dehydrogenase (ADH)
Outline: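 Horse liver ADH crystalline suspension, pelleted (12000g, 3 min) to remove ethanol, redissolved in 0.1 M potassium phosphate pH 7.0, diluted 1:10; 0.004 unit per assay. Reaction started with 5 or 10 mM ethanol, NADH read at 340 nm.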

[2] = Partition coefficient (logP); type: physicochemical; conditions: octanol/water

| Compound | Log 1/Ki [1] | logP [2] |
| --- | --- | --- |
| NC(=O)Cc1ccc(OCc2ccc(Br)cc2)cc1 | 5.7 | 2.97 |
| NC(=O)Cc1ccc(OCc2ccccc2)cc1 | 5.7 | 2.11 |
| CCCCCc1cn[nH]c1 | 8.6 | 2.96 |
| CCCCCOc1ccc(CNC=O)cc1 | 7.52 |  |
| NC(=O)C(Br)Br | 2.49 | 0.18 |
| NC(=O)Cc1ccc(I)cc1 | 5.1 | 1.57 |
| NC(=O)Cc1ccc(Cl)cc1 | 4.7 | 1.16 |
| NC(=O)C(Cl)Cl | 2.19 | -0.03 |
| NC(=O)C(F)F | 1.12 | -0.76 |
| CC(C)Oc1ccc(CC(N)=O)cc1 | 4.1 | 1.3 |
| CCOc1ccc(CC(N)=O)cc1 | 4.1 | 0.83 |
| CCCOc1ccc(CC(N)=O)cc1 | 4.6 | 1.5 |
| COc1ccc(CC(N)=O)cc1 | 4.15 | 0.43 |
| CC(C)CCOc1ccc(CC(N)=O)cc1 | 5.22 | 2.38 |
| CCCCOc1ccc(CNC=O)cc1 | 7.4 |  |
| C=C(C)C(N)=O | 3.02 | -0.71 |
| NC(=O)Cc1ccc(F)cc1 | 4.19 | 0.59 |
| CCCCCCc1cn[nH]c1 | 8.88 | 3.46 |
| NC(=O)C(Cl)(Cl)Cl | 2.07 | 0.79 |
| CCCCOc1ccc(CC(N)=O)cc1 | 5.15 | 2.04 |

| Compound | Log 1/Ki [1] | logP [2] |
| --- | --- | --- |
| O=CNCc1ccc(OCc2ccccc2)cc1 | 7.82 |  |
| NC(=O)CCl | 2.12 | -0.59 |
| O=CNCc1ccc(O)cc1 | 5.75 |  |
| CCCCCOc1ccc(CC(N)=O)cc1 | 5.92 | 2.58 |
| CCC(CC)C(N)=O | 3.41 | 0.53 |
| CCCc1cn[nH]c1 | 7.65 | 1.96 |
| NC(=O)Cc1ccc(Br)cc1 | 4.7 | 1.31 |
| NC(=O)Cc1ccc(OCC2CCCCC2)cc1 | 6 | 3.42 |
| CCCCCCc1ccc(CNC=O)cc1 | 7.58 |  |
| C/C=C(\C)C(N)=O | 3.15 | -0.21 |
| C/C=C/C(N)=O | 2.89 | -0.51 |
| NC(=O)CBr | 2.24 |  |
| C=CC(N)=O [ACRYLAMIDE] | 2.11 | -1.01 |
| Cc1cn[nH]c1 [FOMEPIZOLE] | 6.85 | 0.96 |
| NC(=O)CI [IODOACETAMIDE] | 2.72 | 0.15 |
| CC(C)C(N)=O [ISOBUTYRAMIDE] | 3.77 | -0.39 |
| NC(=O)CF [MONOFLUOROACETAMIDE] | 1.41 | -1.03 |
| CC(C)(C)C(N)=O [PIVALAMIDE] | 2.46 | 0.15 |
| c1cn[nH]c1 [PYRAZOLE] | 5.73 | 0.26 |
| NC(=O)C(F)(F)F [TRIFLUOROACETAMIDE] | 1.33 | -0.11 |
